Assay [1] can be described thus: Effect of compound on nociceptin-induced allodynia :Values are the mean ( SE of allodynia score at 20 min. significantly different from control (nociceptin alone) by the Mann-Whitney U-test. The assay is classed as functional.
Assay [2] deals with T1, Nociceptin receptor (Homo sapiens, UniProt P41146). The assay is described as follows: Ability to displace [3H]nociceptin ( 0.5 nM ) binding from Opioid receptor like 1 expressed in HeLa cells. Format: cell-based. The gist of the method:
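Membranes from HeLa cells expressing human ORL1 (25 μg protein/mL) in 50 mM Tris pH 8.5 with 2 mM EDTA, 0.1 mM p-aminophenylmethanesulfonyl fluoride and 2 mg/mL BSA. Incubated 30 min at room temperature with 0.5 nM [3H]nociceptin and varied compound concentrations. Bound radioactivity was collected by filtration and counted by scintillation. Nonspecific binding was set with 1 μM unlabeled nociceptin.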

Assay [3] addresses T1, Nociceptin receptor. In words: Percent inhibition of [3H]nociceptin ( 0.5 nM ) binding at 10 uM. Put shortly:
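Single-point test at 10 μM compound against 0.5 nM [3H]nociceptin binding to human ORL1 in HeLa cell membranes. Buffer was Tris pH 8.5 with EDTA, protease inhibitor and BSA; incubation 30 min at room temperature. Filtration and scintillation counting. Specific binding = total minus binding in 1 μM unlabeled nociceptin. Read-out was percent inhibition.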

Assay [4] deals with T1, Nociceptin receptor. In words: Compound was evaluated for its ability to displace [3H]nociceptin ( 0.5 nM ) binding from Opioid receptor like 1 expressed in HeLa cells. The assay is classed as cell-based. The gist of the method: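 Membranes from HeLa cells expressing human ORL1 (25 μg protein/mL) in 50 mM Tris pH 8.5 with 2 mM EDTA, 0.1 mM p-aminophenylmethanesulfonyl fluoride and 2 mg/mL BSA. Incubated 30 min at room temperature with 0.5 nM [3H]nociceptin and varied compound concentrations. Bound radioactivity was collected by filtration and counted by scintillation. Nonspecific binding was set with 1 μM unlabeled nociceptin. Ki reported as mean ± SE, n=3-6.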

A short description of assay [5]: Effect of compound on nociceptin-induced allodynia :Values are the mean ( SE of allodynia score at 20 min. Format: functional. Put shortly:
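Male ICR mice, 4 weeks old, unanesthetized; nociceptin (50 pg/5 μL) injected intrathecally. Test compound 0.3 mg/kg suspended in 0.5% methyl cellulose, or vehicle as control, given orally 60 min before nociceptin. Allodynia score read at 20 min; mean ± SE, n = 9; Mann–Whitney U-test versus nociceptin-alone control.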

The next assay has as its target Mu-type opioid receptor (Homo sapiens, UniProt P35372). The assay is described as follows: Inhibition of [3H]diprenorphine (0.33 nM) binding from human Opioid receptor mu 1 expressed in CHO-K1 cells. Format: cell-based. Put shortly:
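CHO-K1 membranes expressing human μ-opioid receptor in 50 mM Tris-HCl pH 7.4 with 5 mM MgCl2 and 10% sucrose. Incubated 2.5 h at room temperature with 0.33 nM [3H]diprenorphine over a compound concentration range. Filtration and scintillation counting. Nonspecific binding defined with 10 μM naloxone. Ki given as mean ± SE, n=3.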

The target of assay [6] is Delta-type opioid receptor (Homo sapiens, UniProt P41143). In words: Inhibition of [3H]naltrindole (0.55 nM) binding from human Opioid receptor delta 1 expressed in CHO-K1 cells. Format: cell-based. Put shortly: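 Human δ-opioid receptor from CHO-K1 membranes in 50 mM Tris-HCl pH 7.4, 5 mM MgCl2, 10% sucrose. Incubated 1 h at room temperature with 0.55 nM [3H]naltrindole and varied compound concentrations. Filter-bound radioactivity counted. 10 μM naloxone defined nonspecific binding. Ki as mean ± SE, n=3.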

The target in assay [7] is Kappa-type opioid receptor (Homo sapiens, UniProt P41145). The assay is described as follows: Inhibition of [3H][…] (0.55 nM) binding from human Opioid receptor kappa 1.

Molecules are shown by their SMILES.

This is an account of results in ChEMBL document CHEMBL1133540, “4-Aminoquinolines: novel nociceptin antagonists with analgesic activity” (J Med Chem, 2000).

T1 sequence (P41146 whole entry): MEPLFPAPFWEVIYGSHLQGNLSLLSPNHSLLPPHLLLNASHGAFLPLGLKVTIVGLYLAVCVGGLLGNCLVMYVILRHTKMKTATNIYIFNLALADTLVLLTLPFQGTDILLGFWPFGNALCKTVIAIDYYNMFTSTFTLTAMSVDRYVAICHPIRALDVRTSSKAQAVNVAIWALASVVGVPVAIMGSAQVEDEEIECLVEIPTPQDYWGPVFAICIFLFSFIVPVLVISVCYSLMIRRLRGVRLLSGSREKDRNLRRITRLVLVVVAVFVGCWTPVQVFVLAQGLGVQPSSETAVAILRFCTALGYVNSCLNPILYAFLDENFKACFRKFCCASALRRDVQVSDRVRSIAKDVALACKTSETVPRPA
Sequence of Mu-type opioid receptor (P35372 whole entry): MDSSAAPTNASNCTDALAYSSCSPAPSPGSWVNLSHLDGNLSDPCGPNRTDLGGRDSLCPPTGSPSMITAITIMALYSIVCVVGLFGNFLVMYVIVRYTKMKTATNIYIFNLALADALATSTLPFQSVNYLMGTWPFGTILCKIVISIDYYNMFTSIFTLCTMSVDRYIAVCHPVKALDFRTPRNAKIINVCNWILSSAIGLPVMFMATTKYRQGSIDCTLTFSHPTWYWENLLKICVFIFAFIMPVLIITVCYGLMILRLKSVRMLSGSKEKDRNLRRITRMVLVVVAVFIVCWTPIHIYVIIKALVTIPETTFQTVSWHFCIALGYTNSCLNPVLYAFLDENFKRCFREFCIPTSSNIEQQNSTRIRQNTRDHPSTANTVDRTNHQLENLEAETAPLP
Sequence of Delta-type opioid receptor (P41143 whole entry): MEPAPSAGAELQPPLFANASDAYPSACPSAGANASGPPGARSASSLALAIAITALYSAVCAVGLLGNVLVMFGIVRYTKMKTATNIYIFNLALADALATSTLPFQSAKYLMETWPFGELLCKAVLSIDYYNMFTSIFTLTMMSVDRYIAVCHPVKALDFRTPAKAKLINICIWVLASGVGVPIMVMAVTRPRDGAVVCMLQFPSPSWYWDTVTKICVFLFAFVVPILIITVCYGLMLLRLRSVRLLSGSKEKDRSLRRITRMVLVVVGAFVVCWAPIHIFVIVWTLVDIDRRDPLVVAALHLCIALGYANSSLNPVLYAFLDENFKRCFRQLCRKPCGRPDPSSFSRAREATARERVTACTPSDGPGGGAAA
Sequence of Kappa-type opioid receptor (P41145 whole entry): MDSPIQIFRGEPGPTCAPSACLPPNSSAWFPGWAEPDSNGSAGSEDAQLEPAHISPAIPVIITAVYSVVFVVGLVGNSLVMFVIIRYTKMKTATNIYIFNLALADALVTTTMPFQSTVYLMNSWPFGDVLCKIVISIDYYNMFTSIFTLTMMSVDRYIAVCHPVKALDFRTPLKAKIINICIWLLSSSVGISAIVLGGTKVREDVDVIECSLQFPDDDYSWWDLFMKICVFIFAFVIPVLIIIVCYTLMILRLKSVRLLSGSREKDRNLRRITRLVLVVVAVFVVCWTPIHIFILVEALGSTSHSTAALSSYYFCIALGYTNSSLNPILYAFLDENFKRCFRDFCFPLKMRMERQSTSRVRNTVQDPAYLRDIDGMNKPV

As to `CC(C)C[C@H](NC(=O)[C@H](CCCCN)NC(=O)[C@H](CCCN=C(N)N)NC(=O)[C@H](C)NC(=O)[C@H](CO)NC(=O)[C@H](CCCCN)NC(=O)[C@H](CCCN=C(N)N)NC(=O)[C@H](C)NC(=O)CNC(=O)[C@@H](NC(=O)[C@H](Cc1ccccc1)NC(=O)CNC(=O)CNC(=O)[C@@H](N)Cc1ccccc1)[C@@H](C)O)C(=O)N[C@@H](C)C(=O)N[C@@H](CC(N)=O)C(=O)N[C@@H](CCC(N)=O)C(=O)O.CCc1ccc(OCc2ccccc2C(=O)Nc2ccc3nc(C)cc(N)c3c2)cc1`, the Allodynia score in assay [1] is under 3.11. The Ki is the dissociation constant of the complex between target and ligand, obtained from inhibition or displacement. High values mean weaker binding, low ones tighter binding. On Nociceptin receptor [2], `Cc1cc2ccc(NC(=O)c3ccccc3COc3ccc(Cl)cc3)cc2c(N)n1` registered an inhibition constant (Ki) of 0.0373 µM. This counts as double-digit nanomolar. Usually inhibition stands for how much of the control response was suppressed. Higher therefore signals a response far below the control. `Cc1cc(N)c2cc(NC(=O)c3ccc(CCc4ccccc4)cc3)ccc2n1` returned an inhibition on Nociceptin receptor [3] of 48.4%. Molecule `Cc1cc(N)c2cc(NC(=O)c3ccccc3COc3ccc(Cl)cc3)ccc2n1` registered a Ki on Nociceptin receptor [2] of 0.0022 µM. The same measure, in the same setting: the result for `Cc1cc(N)c2cc(NC(=O)c3ccccc3COc3cccc(Cl)c3)ccc2n1` reads 0.0204 µM. Still for that read-out and setting: the result for `Cc1cc(N)c2cc(NC(=O)c3ccccc3COc3ccc(O)cc3)ccc2n1` reads 0.0467 µM. Turning to `Cc1cc(N)c2cc(NC(=O)c3ccccc3Cc3ccccc3)ccc2n1`, the inhibition at Nociceptin receptor [3] was 45.4%.

With `Cc1cc(N)c2cc(NC(=O)c3ccccc3CCc3ccccc3)ccc2n1`, the affinity on Nociceptin receptor [4] corresponds to a Ki of 0.0799 µM. Further, the inhibition at Nociceptin receptor [3] came out at 90.5%. Molecule `CC(C)C[C@H](NC(=O)[C@H](CCCCN)NC(=O)[C@H](CCCNC(=N)N)NC(=O)[C@H](C)NC(=O)[C@H](CO)NC(=O)[C@H](CCCCN)NC(=O)[C@H](CCCNC(=N)N)NC(=O)[C@H](C)NC(=O)CNC(=O)[C@@H](NC(=O)[C@H](Cc1ccccc1)NC(=O)CNC(=O)CNC(=O)[C@@H](N)Cc1ccccc1)[C@@H](C)O)C(=O)N[C@@H](C)C(=O)N[C@@H](CC(N)=O)C(=O)N[C@@H](CCC(N)=O)C(=O)O` yielded an Allodynia score in assay [5] of 7.11. Regarding `Cc1cc(N)c2cc(NC(=O)c3ccccc3COc3ccc(C(F)(F)F)cc3)ccc2n1`, the affinity on Nociceptin receptor [2], expressed as Ki, was 0.0018 µM. On the same count and under the same terms, the result for `CCCc1cc(N)c2cc(NC(=O)c3ccccc3COc3ccc(Cl)cc3)ccc2n1` reads 0.0018 µM; that for `Cc1ccc(OCc2ccccc2C(=O)Nc2ccc3nc(C)cc(N)c3c2)cc1`, 0.007 µM. On to `Cc1cc(N)c2cc(NC(=O)c3ccccc3CCCc3ccccc3)ccc2n1`, for which the affinity on Nociceptin receptor [2] corresponds to a Ki of 0.121 µM. On Nociceptin receptor [3], this molecule registered an inhibition of 98%. On Nociceptin receptor [2], `CCc1cc(N)c2cc(NC(=O)c3ccccc3COc3ccc(Cl)cc3)ccc2n1` came in with an inhibition constant Ki of 0.0018 µM. For `Nc1ccnc2ccc(NC(=O)c3ccccc3COc3ccc(Cl)cc3)cc12`, the affinity at Nociceptin receptor [2] corresponds to a Ki of 0.0856 µM.

`Cc1ccc(CCc2ccccc2C(=O)Nc2ccc3nc(C)cc(N)c3c2)cc1` returned an inhibition constant Ki at Nociceptin receptor [2] of 0.0885 µM. In turn, `Cc1cc(N)c2cc(NC(=O)c3ccccc3COc3ccc(N)cc3)ccc2n1` registered a Ki on Nociceptin receptor [2] of 0.0824 µM. Consider `Cc1cc(N)c2cc(NC(=O)c3ccccc3-c3ccccc3)ccc2n1`, for which the Ki on Nociceptin receptor [2] was determined as 0.369 µM. On Nociceptin receptor [3], this molecule returned an inhibition of 51.7%.

The molecule `Cc1cc(N)c2cc(NC(=O)c3cccc(CCc4ccccc4)c3)ccc2n1` gave an inhibition at Nociceptin receptor [3] of 23%. For the molecule `Cc1cc(N)c2cc(NC(=O)c3ccccc3COc3ccccc3)ccc2n1`, at Nociceptin receptor [4], affinity was put at a Ki of 0.0507 µM. The molecule also gave an inhibition at Nociceptin receptor [3] of 93.6%.

For `Cc1cc(N)c2cc(NC(=O)c3ccccc3)ccc2n1`, the inhibition on Nociceptin receptor [3] came out at 32.9%.

With `CCc1ccc(OCc2ccccc2C(=O)Nc2ccc3nc(C)cc(N)c3c2)cc1`, the Ki at Nociceptin receptor [2] is 0.0082 µM; at Mu-type opioid receptor it was 0.103 µM; in assay [6], 8.65 µM; in assay [7] it was 1.06 µM. At Nociceptin receptor [2], `Cc1cc(N)c2cc(NC(=O)c3ccccc3COc3ccc(Br)cc3)ccc2n1` returned a Ki of 0.0026 µM.
